Measurements from the RNAGym collection of RNA variant scans (doi:10.1126/science.aae0568).
Fewer inactive variants are shown than the library holds.

B1: tRNA (parent)
chain: GUUCCGUUGGCGUAAUGGUAACGCGUCUCCCUCCUAAGGAGAAGACUGCGGGUUCGAGUCCCGUACGGAACG

Variants of: B1
Test: yeast fitness relative to wild type (ratio to wild type); higher = fitter; tRNA-Arg(CCU), competitive growth, 37 C, YPD
How it was run: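 Amplicons of the tRNA-Arg(CCU) gene were sequenced, 100-nucleotide paired-end, from the start population and from each end population of a pooled yeast competition. The competition, in six parallel replicates, lasted 24 hours in YPD at 37°C. Fitness relative to wild type was calculated from changes in genotype frequencies. Genotypes had to have ≥ 100 starting reads, and estimates < 0.5 were set to 0.5.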

Variant | yeast fitness
A20G G23C A69C | ≤ 0.5
A20G G67U A69C | ≤ 0.5
A20C A45U C55U | ≤ 0.5
U19C C46U A69C | 0.724
A20G C33A A36C U47A | ≤ 0.5
A20G C24A A42U | 0.546
A20C G39C | 0.723
U19C U26G A57G | ≤ 0.5
A20C C24A C27A A36C | ≤ 0.5
A20G A57C | 0.642
U19G C22G C34U C49U | ≤ 0.5
A20C A42C A45C G48A | 0.565
A20G A37C A40G C49U | ≤ 0.5
A20G C24U | 0.9
A20C G25A C31G C33U C34U G41C C60A C66U | ≤ 0.5
U19A U54A | 0.706
U19A G48A A65U | 0.71
U19G C22G C34U G68C | ≤ 0.5
U19A G38C G56C | ≤ 0.5
G18U U26A C66A A70U | 0.536
A20C G67U | 0.754
U19C C49G | 1.14
U19C A37G G58C C61U U64C | ≤ 0.5
A20C A42G | 0.842

Variant | yeast fitness
A20G G23A G38A | ≤ 0.5
U19G A43U C66A | 0.6
A20C C24G C27U C31G U54C A65C | ≤ 0.5
U19A C27G C31U A69U | ≤ 0.5
A20C A69U | 1.04
U19C G25C G51C C60U A69U | ≤ 0.5
A20C C31A | 0.79
A20C C30A A65C | 0.583
A20G C60U A69U | 0.592
U19C C24A U47C | ≤ 0.5
A20C A36U G39C G48A | ≤ 0.5
U19A C27A C46A | 0.506
A20C C27U C66U G67C | ≤ 0.5
A20G C60U | 0.744
A20G C24A C49U C66U A70C | ≤ 0.5
U19A C24G C27U C30A A36G G52C | ≤ 0.5
U19A C24G C29U G52C U64G | ≤ 0.5
U19A C29U G67C A69G | ≤ 0.5
U19A U32C C49A | ≤ 0.5
U19G A20U C27G A36G | ≤ 0.5
A20C A21U C30U C31A G63A | 0.628
U19C A57C | 0.594
U19C A57G | 0.945
U19A C27U A65U | 0.717

Variant | yeast fitness
U19C C27A C46A A70C | ≤ 0.5
U19G G41A G48C C49U A57C A70U | ≤ 0.5
U19C G50A C55A C66A | 0.516
A20C G38A U53A | ≤ 0.5
A20G C22G G38A | 0.539
U19C A42G C46A C55G | ≤ 0.5
A20G A40G G50C | 0.574
U19A A57G | 0.931
U19C U35G A43G | 0.598
A20C C49U U59C | 0.588
U19C U53C C61A G68A | ≤ 0.5
U19A U28A C31G A43G A45G | ≤ 0.5
A20G G25A C34A A36G G50C | ≤ 0.5
A20G C29G G68A | ≤ 0.5
A20C C33U A37G A45U G48A G56C | ≤ 0.5
A20C C30G C33G | ≤ 0.5
A20C C60U A69U | 0.617
A20C U35C G51C A57G C60G A70U | ≤ 0.5
A20G C29G C49U G68A | ≤ 0.5
A20C A43C A69U A70C | 0.725
A20G C31U A57C U64A G68A | ≤ 0.5
A20C U54G | 0.539
U19C C60A | 0.547
U19A G48A G68C | 0.626

Variant | yeast fitness
A20C G39C G41A | 0.652
U19C C27G C46U | 0.673
U19G C34A G50A | ≤ 0.5
U19C C31G U53G U54A A57U | 0.653
A20C G68A A70C | 0.522
U19G A37G A65U A69U | ≤ 0.5
A20G A42C A45C | ≤ 0.5
U19C C22G C34G A70U | ≤ 0.5
A20C A43C C49A U54A G58A C60A | ≤ 0.5
A20C G52C | 0.583
A20G C31U C46G | 0.649
A20C C30G | 0.612
U19A C49U | 1.03
U19A C49A | 0.642
A20C C24G C33G A42U A57C G67C | 0.645
A20G A40U G52A C55A | 0.529
U19A C49G G56U | 0.558
U19C U35C C49U C61G | ≤ 0.5
U19C G58C C61U C66U | 0.529
A20G G25A C62U A65C | 0.813
U19A A21G | 0.987
A20C C27A G52A | ≤ 0.5
U19G C24G | 0.553
U19C U28A G38C G44C C46A | 0.572

Variant | yeast fitness
U19C C33G A57G C61G | ≤ 0.5
A20G C34G | 0.68
A20G C34U | 0.777
A20G C49U C61G | 0.617
U19A A45U C46U | 1.07
U19G U47C U64G | 0.536
A20G A45U G63C | 0.539
U19C A20U C55A | ≤ 0.5
U19C U47A A57C | ≤ 0.5
U19C C31U C33G G41A C49G U54C G63A | ≤ 0.5
A20G C24U G56A C66G | ≤ 0.5
A20G G38C C46U G63U | ≤ 0.5
A20G U28C C62A | ≤ 0.5
U19C G51C | 0.519
U19A G39A G44A | 0.873
A20C G41C C66G | ≤ 0.5
A20G C27A A40G A45C | ≤ 0.5
U19C G50A G56A | 0.749
A20C C27U C34G C61U C62G | 0.616
U19A C46U C49G | 1.07
U19A C30G A40C C62G C66G A69C | ≤ 0.5
U19A C27G G63C | 0.754
U19G U28G | 0.551
U19A A43U A45C G67C | ≤ 0.5

Variant | yeast fitness
U19C C29A G39C A57G C61U C66U | ≤ 0.5
U19A C49A U54G U59A G63C A69G | ≤ 0.5
A20C G39C C49U | ≤ 0.5
A20C C24U C31G A37U C60G | ≤ 0.5
U19A C30A A43G C49U G51U C55A | 0.528
U19C C27U C33U A40C C55A A65G | ≤ 0.5
U19C C33G C34U U54A C66U | 0.524
U19A C46U G48A U53C | 0.784
A20C G56A A65G C66U | 0.562
A20G C60U C62U | ≤ 0.5
U19A C30A | 0.812
A20G A43U | 1.03
U19C A20C A70U | 0.65
U19G U47C C66U | 0.786
A20C A57C C60A | ≤ 0.5
U19C A36U C62G | 0.529
A20C G48C A57G G63A | ≤ 0.5
A20C C61U A69U | 0.61
U19A A36C G51C U59A | ≤ 0.5
U19A C22G C24U C33G | 0.674
U19C C27A C30G A45C | ≤ 0.5
A20C A45C | 0.843
U19A C34G A57U | ≤ 0.5
A20C G44A G56A | 0.544

Variant | yeast fitness
A20G G48C | 1
A20G C29G G50A A70U | ≤ 0.5
A20G C31G C60G | ≤ 0.5
U19G A65U | 0.99
A20C U32A C34G A37U | ≤ 0.5
A20G G58C | 1
U19G C34A | 0.87
A20G C24A A70U | 0.546
A20G A42C A70G | 0.629
A20C C31G G48A G50C C60G | 0.722
A20C G25C A40U | 0.605
U19A C34G A43C | 0.534
A20G C22G U54A | ≤ 0.5
U19A A21C G25C G68C | 0.752
U19G C55G A69U | 0.54
G18U U26A G67C | ≤ 0.5
A20G G67A A69C | 0.563
U19C A36G | 1.01
A20C C34G A69U | 0.549
A20G C34U A40U A42U | ≤ 0.5
A20G A65U G68C | 0.556
U19A C27A C46A G67A | ≤ 0.5
U19A U64A | 0.807
